Reference: ChEMBL document CHEMBL3046139, “Preparation and phytotoxicity of novel kaurane diterpene amides with potential use as herbicides” (J Agric Food Chem, 2008)
Calls of active or inactive are those of the source.

Key:
Assay type in all cases: functional, organism-based
[1] = system: Lactuca sativa; assay: Phytotoxicity in Lactuca sativa cv. Grand Rapids (lettuce) assessed as inhibition of seed germination at 10 uM measured 5 days post compound treatment
Outline: (§1)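 Test solutions in deionized water, buffered with 10 mM MES and adjusted to pH 6.0-6.5 with NaOH. Concentrations below 10^-3 M made by dilution series. Osmotic pressure 30-38 mOsmolar. Petri dishes sealed with Parafilm and kept in the dark at 25 °C for 5 days, in triplicate. Seed counted as germinated when radicle was at least 0.2 mm. Radicle and shoot lengths measured by pachymeter with dishes held at 4 °C. Results given as percent difference from untreated control means. Student's t-test, P ≤ 0.05.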

[2] = system: Lactuca sativa; assay: Phytotoxicity in Lactuca sativa cv. Grand Rapids (lettuce) assessed as inhibition of seed germination at 0.1 uM measured 5 days post compound treatment; outline: as §1
[3] = system: Lactuca sativa; assay: Phytotoxicity in Lactuca sativa cv. Grand Rapids (lettuce) assessed as inhibition of shoot length at 1 mM measured 5 days post compound treatment; outline: as §1
[4] = system: Lactuca sativa; assay: Phytotoxicity in Lactuca sativa cv. Grand Rapids (lettuce) assessed as inhibition of seed germination at 1 mM measured 5 days post compound treatment; outline: as §1
[5] = system: Lactuca sativa; assay: Phytotoxicity in Lactuca sativa cv. Grand Rapids (lettuce) assessed as inhibition of radicle length at 1 mM measured 5 days post compound treatment; outline: as §1
[6] = system: Lactuca sativa; assay: Stimulation of seed germination in Lactuca sativa cv. Grand Rapids (lettuce) at 0.1 uM measured 5 days post compound treatment; outline: as §1
[7] = system: Lactuca sativa; assay: Stimulation of seed germination in Lactuca sativa cv. Grand Rapids (lettuce) at 1 mM measured 5 days post compound treatment; outline: as §1
[8] = system: Lactuca sativa; assay: Stimulation of radicle growth in Lactuca sativa cv. Grand Rapids (lettuce) at 0.1 uM measured 5 days post compound treatment; outline: as §1
[9] = system: Lactuca sativa; assay: Stimulation of shoot growth in Lactuca sativa cv. Grand Rapids (lettuce) at 0.1 uM measured 5 days post compound treatment; outline: as §1
[10] = system: Lactuca sativa; assay: Stimulation of shoot growth in Lactuca sativa cv. Grand Rapids (lettuce) at 10 uM measured 5 days post compound treatment; outline: as §1
[11] = system: Lactuca sativa; assay: Stimulation of radicle growth in Lactuca sativa cv. Grand Rapids (lettuce) at 10 uM measured 5 days post compound treatment; outline: as §1

C=C1C[C@@]23CC[C@H]4[C@@](C)(CCC[C@@]4(C)C(=O)NC4CCCCC4)[C@@H]2CC[C@@H]1C3
active: inhibition [1] | inhibition [2] | inhibition [3] | inhibition [4] | inhibition [5]

C=C1C[C@@]23CC[C@H]4[C@@](C)(CCC[C@@]4(C)C(=O)NCCCCN)[C@@H]2CC[C@@H]1C3
active: inhibition [3] | Activity [6] | inhibition [4] | inhibition [5]

C=C1C[C@@]23CC[C@H]4[C@@](C)(CCC[C@@]4(C)C(=O)NCCCCCC)[C@@H]2CC[C@@H]1C3
active: inhibition [1] | inhibition [2] | inhibition [3] | inhibition [4] | inhibition [5]

C=C1C[C@@]23CC[C@H]4[C@@](C)(CCC[C@@]4(C)C(=O)NCCN)[C@@H]2CC[C@@H]1C3
active: inhibition [1] | inhibition [2] | inhibition [3] | inhibition [4] | inhibition [5]

C=C1C[C@@]23CC[C@@H]4[C@](C)(C(=O)NCCCCN)CCC[C@@]4(C)C2=CC[C@@H]1C3
active: inhibition [3] | Activity [6] | inhibition [4] | inhibition [5]

C=C1C[C@@]23CC[C@@H]4[C@](C)(C(=O)NCCCN)CCC[C@@]4(C)C2=CC[C@@H]1C3
active: inhibition [1] | inhibition [2] | inhibition [3] | inhibition [4] | inhibition [5]

C=C1C[C@@]23CC[C@@H]4[C@](C)(C(=O)NCCCCCC)CCC[C@@]4(C)C2=CC[C@@H]1C3
active: inhibition [1] | inhibition [2] | inhibition [3] | inhibition [4] | inhibition [5]

C=C1C[C@@]23CC[C@@H]4[C@](C)(C(=O)NC5CCCCC5)CCC[C@@]4(C)C2=CC[C@@H]1C3
active: inhibition [1] | inhibition [2] | inhibition [3] | inhibition [4] | inhibition [5]

C=C1C[C@@]23CC[C@H]4[C@@](C)(CCC[C@@]4(C)C(=O)NCCCN)[C@@H]2CC[C@@H]1C3
active: inhibition [1] | inhibition [2] | inhibition [3] | inhibition [4] | inhibition [5]

C=C1C[C@@]23CC[C@@H]4[C@](C)(C(=O)NCCN)CCC[C@@]4(C)C2=CC[C@@H]1C3
active: inhibition [1] | inhibition [2] | inhibition [3] | inhibition [4] | inhibition [5]

C=C1C[C@]23C[C@@]1(O)CC[C@H]2[C@@]12C=C[C@H](O)[C@@](C)(C(=O)O1)[C@H]2[C@@H]3C(=O)O
active: Activity [7]

C=C1C[C@@]23CC[C@H]4[C@@](C)(CCC[C@@]4(C)C(=O)N4CCOCC4)[C@@H]2CC[C@@H]1C3
active: inhibition [1] | inhibition [2] | inhibition [3] | inhibition [4] | inhibition [5]

C=C1C[C@@]23CC[C@H]4[C@@](C)(CCC[C@@]4(C)C(=O)N4CCNCC4)[C@@H]2CC[C@@H]1C3
active: inhibition [1] | Activity [8] | Activity [9] | inhibition [2] | inhibition [3] | Activity [10] | Activity [11] | inhibition [4] | inhibition [5]

C=C1C[C@@]23CC[C@@H]4[C@](C)(C(=O)N5CCOCC5)CCC[C@@]4(C)C2=CC[C@@H]1C3
active: inhibition [1] | inhibition [2] | inhibition [3] | inhibition [4] | inhibition [5]

C=C1C[C@@]23CC[C@H]4[C@@](C)(CCC[C@@]4(C)C(=O)Nc4ccccc4)[C@@H]2CC[C@@H]1C3
active: inhibition [1] | inhibition [2] | inhibition [3] | inhibition [4] | inhibition [5]

C=C1C[C@@]23CC[C@@H]4[C@](C)(C(=O)Nc5ccccc5)CCC[C@@]4(C)C2=CC[C@@H]1C3
active: inhibition [1] | inhibition [2] | inhibition [3] | inhibition [4] | inhibition [5]

C=C1C[C@@]23CC[C@@H]4[C@](C)(C(=O)N5CCNCC5)CCC[C@@]4(C)C2=CC[C@@H]1C3
active: inhibition [1] | Activity [8] | Activity [9] | inhibition [2] | inhibition [3] | Activity [10] | Activity [11] | inhibition [4] | inhibition [5]
